Measured values published in ChEMBL document CHEMBL1121586, “Synthesis, biological activity, and structure--activity/toxicity relationships of a series of terphenyl analogues of hemicholinium-3 and acetyl-seco-hemicholinium-3. 3” (J Med Chem, 1980).

Legend:
Mus musculus [1] = test: Tested for percentage mortality in charles river CD-1 strain adult male albino mice after introducing antagonist choline at intraperitoneal dosage of 20 mg/kg, 1 min prior to compound; format: functional; set-up: concentration or dose not given beside the values; details: ip
Mus musculus [2] = test: Tested for percentage mortality in charles river CD-1 strain adult male albino mice after introducing antagonist neostigmine at intraperitoneal dosage of 0.2 mg/kg, 1 min prior to compound; format: functional; set-up: concentration or dose not given beside the values; details: ip
[3] = Tested for biphenyl analogue in charles river CD-1 strain adult male albino mice after intraperitoneal administration; format: ADME, organism-based; details: CD-1, mouse, in vivo, ip
[4] = Tested for terphenyl analogue in charles river CD-1 strain adult male albino mice after intraperitoneal administration.; format: ADME, organism-based; details: CD-1, mouse, in vivo, ip
In short: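 Adult male albino Charles River CD-1 mice (20-30 g) were dosed ip with a suspension in 0.8% (w/v) sodium carboxymethylcellulose in 0.9% NaCl. The LD50 was estimated by Finney's staircase sampling method, which allows for variation in LD50 with time of day, and is reported with 95% confidence limits.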

[5] = Ratio of terphenyl LD50 doses to biphenyl HC-3 in charles river CD-1 strain adult male albino mice; format: ADME, organism-based; details: CD-1, mouse, in vivo
[6] = Ratio of terphenyl LD50 doses to biphenyl analogues in charles river CD-1 strain adult male albino mice; format: ADME, organism-based; details: CD-1, mouse, in vivo
Mus musculus [7] = test: Tested for percentage mortality in charles river CD-1 strain adult male albino mice after introducing antagonist choline at intraperitoneal dosage of 20 mg/kg, 1 min prior to compound; b represents Least toxic; format: functional, organism-based; set-up: dose 20 mg/kg
Mus musculus [8] = test: Tested for percentage mortality in charles river CD-1 strain adult male albino mice after introducing antagonist neostigmine at intraperitoneal dosage of 0.2 mg/kg, 1 min prior to compound; b represents Least toxic; format: functional, organism-based; set-up: dose 0.2 mg/kg
Mus musculus [9] = test: Tested for terphenyl analogue in charles river CD-1 strain adult male albino mice after intraperitoneal administration; b represents Least toxic; format: ADME, organism-based; details: in vivo, ip

Row | SMILES | mortality (Mus musculus [1]) | mortality (Mus musculus [2]) | LD50 [3] | LD50 [4] | selectivity ratio [5] | selectivity ratio [6] | Mortality (Mus musculus [7]) | Mortality (Mus musculus [8]) | LD95 (Mus musculus [9])
1 | C[N+]1(C)CCOC(O)(c2ccc(-c3ccc(-c4ccc(C5(O)C[N+](C)(C)CCO5)cc4)cc3)cc2)C1.[Br-].[Br-] (stereo not drawn) | 70% | 80% | 0.13 mg/kg | 0.107 mg/kg | 0.82 | 0.82 | – | – | –
2 | CCCCC[N+](C)(C)CC(=O)c1ccc(-c2ccc(-c3ccc(C(=O)C[N+](C)(C)CCCCC)cc3)cc2)cc1.[Br-].[Br-] | 80% | 100% | 5.6 mg/kg | 5.32 mg/kg | 32.8 | 1.38 | – | – | –
3 | CC(=O)CCC[N+](C)(C)CC(=O)c1ccc(-c2ccc(-c3ccc(C(=O)C[N+](C)(C)CCCC(C)=O)cc3)cc2)cc1.[Br-].[Br-] | – | – | 3.1 mg/kg | 4.27 mg/kg | 32.8 | 1.38 | – | – | –
4 | C[N+](C)(CCS)CC(=O)c1ccc(-c2ccc(-c3ccc(C(=O)C[N+](C)(C)CCS)cc3)cc2)cc1.[Br-].[Br-] | – | – | 29.4 mg/kg | – | – | – | Toxic | Toxic | Toxic
5 | CCOCC[N+](C)(C)CC(=O)c1ccc(-c2ccc(-c3ccc(C(=O)C[N+](C)(C)CCOCC)cc3)cc2)cc1.[Br-].[Br-] | 90% | 90% | 1.84 mg/kg | 16.6 mg/kg | 127 | 9.02 | – | – | –
6 | CC(=O)OCC[N+](C)(C)CC(=O)c1ccc(-c2ccc(-c3ccc(C(=O)C[N+](C)(C)CCOC(C)=O)cc3)cc2)cc1.[Br-].[Br-] | 30% | 20% | 0.125 mg/kg | 0.333 mg/kg | 2.56 | 2.66 | – | – | –
7 | CC(=O)SCC[N+](C)(C)CC(=O)c1ccc(-c2ccc(-c3ccc(C(=O)C[N+](C)(C)CCSC(C)=O)cc3)cc2)cc1.[Br-].[Br-] | 60% | 80% | 0.133 mg/kg | 3.05 mg/kg | 23.5 | 22.9 | – | – | –
